From ChEMBL document CHEMBL1125460, “Antimalarial activity of new dihydroartemisinin derivatives. 5. Sugar analogues” (J Med Chem, 1992)
Converted amounts (≈) assume the structure as drawn.

Key:
Plasmodium falciparum [1] = test: In vitro antimalarial activity against Plasmodium falciparum Indochina W2; assay type: functional, organism-based
How it was run: (§1)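 Compound dissolved in DMSO and 70% ethanol, then diluted in RPMI 1640 with 10% human plasma and tested over (1.56-100) × 10^-9 M. Parasites at 0.5% parasitemia, 1% hematocrit, incubated 24 h with compound before [3H]hypoxanthine was added, then a further 18 h. Read-out is [3H]hypoxanthine uptake. IC50 obtained by nonlinear regression of concentration-response data.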

Plasmodium falciparum [2] = test: In vitro antimalarial activity against Plasmodium falciparum D6 Sierra Leone; assay type: functional, organism-based; how it was run: as §1
Plasmodium berghei [3] = test: Antimalarial activity for Plasmodium berghei infected mice (Mus musculus) (n=5) at 20 mg/kg/day; assay type: functional
Plasmodium berghei [4] = test: Antimalarial activity for Plasmodium berghei infected mice (Mus musculus) (n=5) at 80 mg/kg/day; assay type: functional
Plasmodium berghei [5] = test: Antimalarial activity for Plasmodium berghei infected mice (Mus musculus) (n=5) at 320 mg/kg/day; assay type: functional

SMILES	IC50 (Plasmodium falciparum [1]) [µg/mL]	IC50 (Plasmodium falciparum [2]) [µg/mL]	No. of mice cured (Plasmodium berghei [3])	No. of mice cured (Plasmodium berghei [4])	No. of mice cured (Plasmodium berghei [5])
C[C@H]1[C@@H](O[C@@H]2O[C@H](CO)[C@@H](O[C@@H]3O[C@H](CO)[C@@H](O)[C@H](O)[C@H]3O)[C@H](O)[C@H]2O)O[C@@H]2O[C@@]3(C)CC[C@H]4[C@H](C)CC[C@@H]1[C@@]24OO3	0.171 (≈ 0.281 µM)	0.71 (≈ 1.17 µM)	–	–	–
C[C@H]1[C@@H](O[C@@H]2O[C@H](CO)[C@@H](O)[C@H](O)[C@H]2O)O[C@@H]2O[C@@]3(C)CC[C@H]4[C@H](C)CC[C@@H]1[C@@]24OO3	0.0341 (≈ 0.0763 µM)	0.121 (≈ 0.272 µM)	–	–	–
C[C@H]1[C@@H](O[C@@H]2O[C@H](CO)[C@H](O)[C@H](O)[C@H]2O)O[C@@H]2O[C@@]3(C)CC[C@H]4[C@H](C)CC[C@@H]1[C@@]24OO3	0.0356 (≈ 0.0797 µM)	0.0131 (≈ 0.0294 µM)	–	–	–
CC(=O)O[C@@H]1[C@@H](OC(C)=O)[C@@H](C)O[C@H](COC(=O)CO[C@H]2O[C@@H]3O[C@@]4(C)CC[C@H]5[C@H](C)CC[C@@H]([C@H]2C)[C@@]35OO4)[C@H]1OC(C)=O	0.00019 (≈ 0.000302 µM)	0.00248 (≈ 0.00394 µM)	0	0	5
C[C@H]1[C@@H](O[Si](C)(C)C)O[C@@H]2O[C@@]3(C)CC[C@H]4[C@H](C)CC[C@@H]1[C@@]24OO3	0.00042 (≈ 0.00118 µM)	0.00111 (≈ 0.00311 µM)	1	5	4
C[C@@H]1CC[C@H]2[C@@H](C)C(=O)O[C@@H]3O[C@@]4(C)CC[C@@H]1[C@]32OO4 [ARTEMISININ]	0.00068 (≈ 0.00241 µM)	–	–	–	–
